Bioassay records from PubChem BioAssay.
hERG protect – hERG rescue from dofetilide block, primary screen, cell-based, CHO-hERG, FluxOR thallium flux, dofetilide IC70 | dofetilide IC70 present | Voltage-gated inwardly rectifying potassium channel KCNH2 (Homo sapiens), Q12809 | 310,000 compounds, 0.51% hits | activation (rescue from dofetilide block), less the hit threshold, % at 10 µM;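 active = activation above the mean of controls blocked by dofetilide plus 5 SD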;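 note: thallium influx through hERG after potassium depolarization seen as dye fluorescence rise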
Target sequence (Q12809 whole entry, looked up): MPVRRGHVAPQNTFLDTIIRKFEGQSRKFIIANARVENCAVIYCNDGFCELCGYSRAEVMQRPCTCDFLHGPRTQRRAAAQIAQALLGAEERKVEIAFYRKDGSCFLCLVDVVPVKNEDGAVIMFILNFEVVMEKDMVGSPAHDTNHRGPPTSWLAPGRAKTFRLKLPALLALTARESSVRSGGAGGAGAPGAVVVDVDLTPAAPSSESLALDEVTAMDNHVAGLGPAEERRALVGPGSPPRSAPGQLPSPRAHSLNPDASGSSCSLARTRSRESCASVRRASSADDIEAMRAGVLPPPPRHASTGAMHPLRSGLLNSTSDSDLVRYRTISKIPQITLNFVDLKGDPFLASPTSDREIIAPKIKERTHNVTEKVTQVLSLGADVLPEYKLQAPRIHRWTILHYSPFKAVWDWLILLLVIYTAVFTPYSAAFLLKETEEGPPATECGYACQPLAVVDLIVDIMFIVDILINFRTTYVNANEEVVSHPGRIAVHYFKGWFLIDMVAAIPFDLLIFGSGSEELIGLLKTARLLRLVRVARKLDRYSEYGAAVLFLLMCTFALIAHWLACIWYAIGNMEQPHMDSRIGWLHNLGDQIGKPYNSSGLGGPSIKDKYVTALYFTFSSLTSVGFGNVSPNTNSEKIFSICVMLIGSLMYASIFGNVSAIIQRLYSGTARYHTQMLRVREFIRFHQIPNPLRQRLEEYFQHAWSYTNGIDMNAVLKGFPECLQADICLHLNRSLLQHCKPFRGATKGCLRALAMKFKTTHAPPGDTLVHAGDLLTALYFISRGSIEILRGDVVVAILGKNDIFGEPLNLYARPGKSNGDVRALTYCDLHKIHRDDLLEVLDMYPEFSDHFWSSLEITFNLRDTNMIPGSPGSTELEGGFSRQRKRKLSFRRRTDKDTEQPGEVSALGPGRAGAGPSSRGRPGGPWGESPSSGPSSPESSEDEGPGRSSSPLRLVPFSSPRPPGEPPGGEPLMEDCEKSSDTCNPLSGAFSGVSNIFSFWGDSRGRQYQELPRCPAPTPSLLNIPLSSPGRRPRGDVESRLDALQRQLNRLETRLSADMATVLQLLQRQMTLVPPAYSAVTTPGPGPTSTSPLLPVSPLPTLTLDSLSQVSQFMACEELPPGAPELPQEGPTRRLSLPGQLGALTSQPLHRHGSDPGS
KCNQ1 inh – inhibitors of human KCNQ1 channel, primary screen, cell-based, thallium flux, high-throughput; CHO-K1 KCNQ1, FluxOR thallium flux fluorescence; active compounds read high; B-score at 10 µM; 310,000 compounds, 1.3% hits;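 active = compounds whose thallium flux B-score, printed positive for inhibition, exceeds three library SD while starting fluorescence stays within three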;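 note: channel opened by potassium depolarization with thallium stimulus after 20 min compound exposure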
KCNQ1 pot – potentiators or activators of KCNQ1 channel, primary screen, cell-based, thallium flux, high-throughput. Potassium voltage-gated channel subfamily KQT member 1 (Homo sapiens), P51787. B-score at 10 µM. CHO-K1 KCNQ1, thallium flux FluxOR fluorescence; active compounds read high. 310,000 compounds, 0.35% hits;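 active = fluorescence ratio B-score, a plate-corrected score, at least three library SD, with initial intensity B-score within 5 SD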
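assay system = CHO-K1 cells stably expressing KCNQ1 | medium = assay buffer, equal DMSO in all wells | timing = 37 °C overnight plating, 90-min dark dye load, 20-min compound pretreatment | measured by = kinetic FluxOR thallium fluorescence, 10-s 1-Hz baseline, 110-s post-stimulus read | measure = fluorescence change relative to baseline, converted to B score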
KCNK9 block – KCNK9 potassium channel inhibitors, primary screen, HEK293 cells, thallium flux; Potassium channel subfamily K member 9 (Homo sapiens), Q9NPC2; FluxOR thallium flux fluorescence; active compounds read low; B-score at 10 µM; 310,000 compounds, 1.2% hits; AID 488922, 2010;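 active = ratio B-score over 3 SD below the library mean, with starting fluorescence within 5 SD of its mean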;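 note: negative B-score means less thallium flux so channel inhibition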
KCNK3 block – human KCNK3 channel inhibitors, primary screen, CHO cells, FluxOR thallium flux, B-score. Potassium channel subfamily K member 3 (Homo sapiens), O14649. FluxOR fluorescence; active compounds read low. B-score at 10 µM. 340,000 compounds, 0.84% hits. AID 602410, 2012;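 active = B-score under library mean minus 4 SD, starting fluorescence ratio at most library mean plus 5 SD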;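 note: more negative B-score means stronger inhibition of thallium flux through KCNK3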
KCNQ1 block val – KCNQ1 potassium channel inhibitors, confirmation, cell-based, Tl flux, duplicate; inhibition, % at 10 µM; AID 588353, 2011; KCNQ1 cell line, FluxOR thallium flux fluorescence; 1,600 compounds, 93% hits; shares compounds with KCNQ1 inh;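 active = primary screen active, with duplicate mean exceeding buffer control mean plus 3 SD of buffer wells, cut at about 28% in these data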;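 note: 0% = buffer control ratio and 100% = XE991 inhibitor control ratio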
CHO KCNQ1 ctr – thallium flux effects in parental CHO cells, counter-screen for KCNQ1 inhibitor project, cell-based, Tl flux; shares compounds with KCNQ1 inh; parental CHO-K1, FluxOR thallium flux fluorescence ratio; active compounds read low; zero means no signal rise above baseline; fluorescence ratio (Tl flux) at 10 µM; 1,600 compounds, 21% hits;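 active = mean of duplicate thallium-flux fluorescence ratios in parental host cells more than 5 SD below the buffer control mean, cut at about 0.38 in these data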;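 note: ratio is peak minus minimum fluorescence divided by baseline fluorescence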
KCNQ1 ephys val – KCNQ1 channel inhibitors, confirmation, orthogonal assay, cell-based, automated electrophysiology | shares compounds with KCNQ1 inh | KCNQ1-CHO cells, automated patch clamp current | calls only at 10 µM | 490 compounds, 20% hits;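 active = KCNQ1 current drop exceeding 3 SD of negative control wells, seen in both duplicate runs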;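 note: steady state current during a 2 s step from -80 to +40 mV; negative values mean current inhibition and positive values mean potentiation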
KCNQ2 spec – KCNQ2 channel inhibition, selectivity assay for KCNQ1 inhibitor project, cell-based | shares compounds with KCNQ1 inh | KCNQ2 cells, FluxOR thallium flux fluorescence | inhibition, % at 10 µM | 1,600 compounds, 71% hits | AID 651746, 2012;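 active = mean percent inhibition of the KCNQ2 thallium signal more than 5 SD above the buffer-only control wells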;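 note: KCNQ2 expressed in CHO cells; 0% = buffer control wells and 100% = XE-991 inhibitor control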
KCNQ1 KCNE1 spec – KCNQ1/KCNE1 channel inhibition, selectivity assay for KCNQ1 inhibitor project, CHO-K1 cells, thallium flux, FluxOR; FluxOR thallium flux fluorescence; shares compounds with KCNQ1 inh; AID 652147, 2013; inhibition, % at 10 µM; 1,600 compounds, 77% hits;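 active = mean percent inhibition of duplicate wells above the buffer-only control mean plus 3 SD of those controls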;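 note: 0% = buffer only wells and 100% = XE-991 inhibitor control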
The depositor's hits bear a star; i = inactive; x = not tested or not shown; + = active, no number. The list is not random: actives were taken first. Their share in the collection is about 3.1%.

SMILES | hERG protect | KCNQ1 inh | KCNQ1 pot | KCNK9 block | KCNK3 block | KCNQ1 block val | CHO KCNQ1 ctr | KCNQ2 spec | KCNQ1 KCNE1 spec | others
CN1/C(=C/C=C(C#N)C#N)C(C)(C)c2ccccc21 | -44 | 25* | i | i | i | + | 0.12* | i | i
COc1ccc([C@H]2CC(=O)C=C(c3ccc(OC)c(F)c3)C2)cc1 | x | x | x | x | i | x | x | x | x
CCc1noc(C)c1C(=O)N1CCCSC1=Nc1ccccc1 | -9 | 8* | i | i | i | 101* | 0.47 | 59%* | 66%* | KCNQ1 ephys val=+
COC(=O)c1ccccc1NC(=S)N(Cc1ccc2c(c1)OCO2)Cc1cc2cc(C)ccc2[nH]c1=O | -9 | i | i | i | i | x | x | x | x
CCCn1nc(NC(=O)c2cccs2)c2cc3cccc(C)c3nc21 | -10 | 7* | i | i | i | 158* | 0.32* | i | +
Cc1ccc2c(C(=O)N3CCN(c4ccccc4)CC3)cc(-c3cccnc3)nc2c1C | -18 | 8* | i | i | i | 92* | 0.46 | i | 192%* | KCNQ1 ephys val=i
CC1CCN(c2oc(Cc3cccc4ccccc34)nc2C#N)CC1 | -8 | 8* | i | i | i | 99* | 0.39 | 101%* | 112%*
COc1ccc(Nc2cc(C)nc(NCc3ccccc3)n2)cc1 | -28 | 8* | i | i | i | 124* | 0.37* | 89%* | 98%*
O=C(c1cc(C2CC2)nn1-c1ccccc1)N1CCN(c2ccccc2O)CC1 | x | x | x | x | i | x | x | x | x
Cc1cc(C)cc(NC(=O)Cn2c(=O)oc3cc(S(=O)(=O)N4CC(C)CC(C)C4)ccc32)c1 (centres undefined) | -11 | 7* | i | i | i | 37* | 0.47 | 67%* | i
CCc1ccc(-c2cc(C)no2)cc1S(=O)(=O)NCCc1ccc(OC)c(OC)c1 | -14 | i | i | i | i | x | x | x | x
C[C@]12C=CC(=O)C=C1CC[C@@H]1[C@@H]2[C@@H](O)C[C@@]2(C)[C@H]1CC[C@]2(O)C(=O)CO | -6 | i | i | i | i | x | x | x | x
CC(C)(C)c1csc(NC(=O)Cc2ccc(S(=O)(=O)N3CCOCC3)s2)n1 | -7 | 9* | i | i | i | 72* | 0.47 | i | 96%*
CN(C)CCCN(C(=O)c1ccc2c(c1)CCCC2)c1nc2cc3c(cc2s1)OCO3 | -16 | 7* | i | i | i | 48* | 0.46 | 76%* | 36%*
Cc1cc2cc3c(cc2nc1SCC(=O)N1c2ccccc2CC1C)OCO3 (centres undefined) | -4 | 6* | i | i | i | 100* | 0.35* | 78%* | 90%*
O=C(C1COc2ccccc2O1)N1CCN(Cc2ccc(Br)cc2F)CC1 (centres undefined) | -7 | 8* | i | i | i | 60* | 0.48 | 108%* | 80%*
COc1ccc(C(CNC(=O)c2cccc(S(=O)(=O)Nc3cccc(C)c3)c2)N2CCOCC2)cc1 (centres undefined) | -10 | i | i | i | i | x | x | x | x
O=S(=O)(NCc1cccs1)c1ccc(Br)cc1 | -7 | i | i | i | i | x | x | x | x
